These results are taken from ChEMBL document CHEMBL3271988, “Nitrogen analogues of 1,4-benzoquinones. Activities against the ascitic sarcoma 180 of mice” (J Med Chem, 1978).

Data set [1] deals with Sarcoma-180. In words: Antitumor activity against mouse Sarcoma 180 cells allografted in Swiss mouse assessed as survival at 20 mg/kg, ip three doses were given at 24 hrs interval starting 24 hrs after allograft injection measured after 5 days. The arrangement: dose 20 mg/kg. It counts as functional, organism-based. Summed up:
(§1)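 Swiss mice were injected ip with 10^6 ascitic sarcoma 180 cells. Three daily ip doses followed, the first 24 h after cell injection. The read-out was the number of mice surviving at 5 days, out of 6 treated.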

Data set [2] is described as follows: Acute toxicity in single ip dosed Swiss mouse assessed as death up to 5 days. It counts as organism-based. Conditions: in vivo. The gist of the method: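 Male Swiss mice given one ip dose. LD50 taken as the single dose killing 50% of animals within 5 days.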
The nature of data set [3]: Redox potential of the compound in alcohol-water solution. Conditions: buffer.
Data set [4] has as its system Sarcoma-180. The experiment in a line: Antitumor activity against mouse Sarcoma 180 cells allografted in Swiss mouse assessed as weight gain at 20 mg/kg, ip three doses were given at 24 hrs interval starting 24 hrs after allograft injection measured after 3 days relative to control. Conditions: route intraperitoneal. It counts as functional. The gist of the method: (§2)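 Ascitic sarcoma 180 model in Swiss mice: 10^6 cells ip, then three ip doses at 24-h intervals beginning 24 h later. Mice were weighed 1 day after cell injection and again 3 days later (24 h after the third dose). Percent weight gain of treated mice was compared with saline-treated controls on the same schedule.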

The test system of data set [5] is Sarcoma-180. The experiment in a line: Antitumor activity against mouse Sarcoma 180 cells allografted in Swiss mouse assessed as cure at 20 mg/kg, ip three doses were given at 24 hrs interval starting 24 hrs after allograft injection measured after 60 days. The arrangement: dose 20 mg/kg. It counts as functional, organism-based. Summed up: (§3)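 Swiss mice given 10^6 ascitic sarcoma 180 cells ip. Starting 24 h later, three ip doses were given 24 h apart. Controls got isotonic salt solution on the same schedule. A cure was a mouse alive with no evidence of cancer cells 60 days after cell injection, reported per 6 mice.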

Data set [6] in a line: Half life of the compound in water at pH 7 at 25 degC by spectrophotometry. It counts as physicochemical. Summed up: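 Compound dissolved in absolute ethanol, then diluted into 0.01 M Tris buffer brought to pH 7 with HCl, 25 °C. Absorbance at λmax followed over hours or days; log absorbance vs time fitted by least squares, rate constant and half-time taken from the slope.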

Data set [7] relates to Sarcoma-180. The experiment in a line: Antitumor activity against mouse Sarcoma 180 cells allografted in Swiss mouse assessed as survival time at 20 mg/kg, ip three doses were given at 24 hrs interval starting 24 hrs after allograft injection relative to control. It counts as functional. Conditions: route intraperitoneal. Summed up: (§4)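 Swiss mice inoculated ip with 10^6 ascitic sarcoma 180 cells. Compound given ip daily ×3 at 24-h intervals, starting 24 h after inoculation. Controls received isotonic saline on the same schedule; 6 mice per group. Mice alive at 60 days counted as 60 days in mean survival (±SD).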

Data set [8] deals with Sarcoma-180. In words: Antitumor activity against mouse Sarcoma 180 cells allografted in Swiss mouse at 20 mg/kg, ip three doses were given at 24 hrs interval starting 24 hrs after allograft injection relative to control. It counts as functional. Conditions: route intraperitoneal. Summed up: (§5)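 Swiss mice received 10^6 ascitic sarcoma 180 cells ip, then three ip doses 24 h apart starting at 24 h. Controls got isotonic salt solution on the same schedule. T/C% is mean survival time of treated over controls (6 mice per group).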

Data set [9] has as its system Sarcoma-180. In words: Antitumor activity against mouse Sarcoma 180 cells allografted in Swiss mouse at 15 mg/kg, ip three doses were given at 24 hrs interval starting 24 hrs after allograft injection relative to control. It counts as functional. Conditions: route intraperitoneal. The gist of the method: as §5
For data set [10], the system named is Sarcoma-180. The experiment in a line: Antitumor activity against mouse Sarcoma 180 cells allografted in Swiss mouse assessed as weight gain at 15 mg/kg, ip three doses were given at 24 hrs interval starting 24 hrs after allograft injection measured after 3 days relative to control. It counts as functional. As to conditions: route intraperitoneal. The gist of the method:
as §2

Data set [11] relates to Sarcoma-180. The experiment in a line: Antitumor activity against mouse Sarcoma 180 cells allografted in Swiss mouse assessed as survival time at 15 mg/kg, ip three doses were given at 24 hrs interval starting 24 hrs after allograft injection relative to control. It counts as functional. As to conditions: route intraperitoneal. The gist of the method:
as §4

For data set [12], the system named is Sarcoma-180. The experiment in a line: Antitumor activity against mouse Sarcoma 180 cells allografted in Swiss mouse assessed as survival at 15 mg/kg, ip three doses were given at 24 hrs interval starting 24 hrs after allograft injection measured after 5 days. It counts as functional, organism-based. On the set-up: dose 15 mg/kg. The gist of the method: as §1

In data set [13] the test system is Sarcoma-180. The experiment in a line: Antitumor activity against mouse Sarcoma 180 cells allografted in Swiss mouse assessed as survival at 10 mg/kg, ip three doses were given at 24 hrs interval starting 24 hrs after allograft injection measured after 5 days. It counts as functional, organism-based. The arrangement: dose 10 mg/kg. The gist of the method:
as §1

The test system of data set [14] is Sarcoma-180. The experiment in a line: Antitumor activity against mouse Sarcoma 180 cells allografted in Swiss mouse at 10 mg/kg, ip three doses were given at 24 hrs interval starting 24 hrs after allograft injection relative to control. Conditions: route intraperitoneal. It counts as functional. The gist of the method: as §5
Data set [15] concerns Sarcoma-180. In words: Antitumor activity against mouse Sarcoma 180 cells allografted in Swiss mouse assessed as cure at 10 mg/kg, ip three doses were given at 24 hrs interval starting 24 hrs after allograft injection measured after 60 days. It counts as functional, organism-based. The arrangement: dose 10 mg/kg. Summed up: as §3
The test system of data set [16] is Sarcoma-180. The experiment in a line: Antitumor activity against mouse Sarcoma 180 cells allografted in Swiss mouse assessed as survival time at 10 mg/kg, ip three doses were given at 24 hrs interval starting 24 hrs after allograft injection relative to control. Conditions: route intraperitoneal. It counts as functional. Summed up: as §4
For data set [17], the system named is Sarcoma-180. In words: Antitumor activity against mouse Sarcoma 180 cells allografted in Swiss mouse assessed as weight gain at 10 mg/kg, ip three doses were given at 24 hrs interval starting 24 hrs after allograft injection measured after 3 days relative to control. It counts as functional. As to conditions: route intraperitoneal. Summed up: as §2
The subject of data set [18] is Sarcoma-180. In words: Antitumor activity against mouse Sarcoma 180 cells allografted in Swiss mouse assessed as survival time at 30 mg/kg, ip three doses were given at 24 hrs interval starting 24 hrs after allograft injection relative to control. It counts as functional. As to conditions: route intraperitoneal. The gist of the method: as §4
Data set [19] relates to Sarcoma-180. In words: Antitumor activity against mouse Sarcoma 180 cells allografted in Swiss mouse assessed as weight gain at 30 mg/kg, ip three doses were given at 24 hrs interval starting 24 hrs after allograft injection measured after 3 days relative to control. It counts as functional. Conditions: route intraperitoneal. Summed up:
as §2

Data set [20] concerns Sarcoma-180. In words: Antitumor activity against mouse Sarcoma 180 cells allografted in Swiss mouse assessed as survival at 30 mg/kg, ip three doses were given at 24 hrs interval starting 24 hrs after allograft injection measured after 5 days. It counts as functional, organism-based. The arrangement: dose 30 mg/kg. Summed up:
as §1

Data set [21] has as its system Sarcoma-180. In words: Antitumor activity against mouse Sarcoma 180 cells allografted in Swiss mouse at 30 mg/kg, ip three doses were given at 24 hrs interval starting 24 hrs after allograft injection relative to control. It counts as functional. As to conditions: route intraperitoneal. The gist of the method:
as §5

The test system of data set [22] is Sarcoma-180. The experiment in a line: Antitumor activity against mouse Sarcoma 180 cells allografted in Swiss mouse assessed as cure at 30 mg/kg, ip three doses were given at 24 hrs interval starting 24 hrs after allograft injection measured after 60 days. It counts as functional, organism-based. The arrangement: dose 30 mg/kg. The gist of the method:
as §3

Data set [23] concerns Sarcoma-180. In words: Antitumor activity against mouse Sarcoma 180 cells allografted in Swiss mouse assessed as cure at 150 mg/kg, ip three doses were given at 24 hrs interval starting 24 hrs after allograft injection measured after 60 days. It counts as functional, organism-based. On the set-up: dose 150 mg/kg. The gist of the method: as §3
Data set [24] relates to Sarcoma-180. In words: Antitumor activity against mouse Sarcoma 180 cells allografted in Swiss mouse assessed as weight gain at 150 mg/kg, ip three doses were given at 24 hrs interval starting 24 hrs after allograft injection measured after 3 days relative to control. As to conditions: route intraperitoneal. It counts as functional. Summed up: as §2
In data set [25] the test system is Sarcoma-180. The experiment in a line: Antitumor activity against mouse Sarcoma 180 cells allografted in Swiss mouse at 150 mg/kg, ip three doses were given at 24 hrs interval starting 24 hrs after allograft injection relative to control. It counts as functional. As to conditions: route intraperitoneal. Summed up:
as §5

For data set [26], the system named is Sarcoma-180. The experiment in a line: Antitumor activity against mouse Sarcoma 180 cells allografted in Swiss mouse assessed as survival at 150 mg/kg, ip three doses were given at 24 hrs interval starting 24 hrs after allograft injection measured after 5 days. On the set-up: dose 150 mg/kg. It counts as functional, organism-based. The gist of the method:
as §1

Data set [27] has as its system Sarcoma-180. In words: Antitumor activity against mouse Sarcoma 180 cells allografted in Swiss mouse assessed as survival time at 150 mg/kg, ip three doses were given at 24 hrs interval starting 24 hrs after allograft injection relative to control. It counts as functional. Conditions: route intraperitoneal. The gist of the method: as §4

The source made the active and inactive calls. No cut-off for these calls is given here.

With `CN(C)c1ccc(/N=C2/C=CC(=O)C(Cl)=C2)cc1`, the outcome in the data set with Sarcoma-180 [1] was Active. In addition, in data set [2], the LD50 at 120 h was found to be 100 mg/kg. Besides, in [3], the Redox potential worked out at 0.658 V. Besides, the Activity with Sarcoma-180 [4] is recorded as 9%. Moreover, the result in the data set with Sarcoma-180 [5] was inactive. The half-life in data set [6] was 19.9 days. Further, the Survival in the data set with Sarcoma-180 [7] turned out to be 33.3 days. In the data set with Sarcoma-180 [8], this compound had a T/C of 256%.

Regarding `O=C1C=CC(=Nc2ccc([O-])cc2)C=C1.[Na+]`, the LD50 at 120 h in data set [2] came to 50 mg/kg. In addition, the T/C in the data set with Sarcoma-180 [9] stood at 214%. The Activity in the data set on Sarcoma-180 [10] is given as -2.2%. In addition, the Survival with Sarcoma-180 [11] was 32.8 days. In the data set with Sarcoma-180 [12], the result was Active.

On to `COC1=C/C(=N\c2ccc(N(C)C)cc2)C=CC1=O`, for which the LD50 at 120 h in data set [2] was 25 mg/kg. Further, the Redox potential in data set [3] stood at 0.561 V. Besides, the outcome in the data set on Sarcoma-180 [13] was Active. Further, the T/C in the data set with Sarcoma-180 [14] amounted to 181%. The outcome in the data set with Sarcoma-180 [15] was inactive. The Survival with Sarcoma-180 [16] is 19.3 days. In addition, the Activity in the data set on Sarcoma-180 [17] came out at 1.9%.

`CN(C)c1ccc(N=C2C=CC(=O)C=C2)cc1`: the Survival in the data set on Sarcoma-180 [18] was found to be 19.2 days. Moreover, the LD50 at 120 h in data set [2] worked out at 80 mg/kg. For the same compound, in the data set on Sarcoma-180 [19], the Activity is on record as -0.9%. In [3], the Redox potential is reported as 0.628 V. Also, in the data set on Sarcoma-180 [20], the result was Active. In addition, the T/C in the data set on Sarcoma-180 [21] is 132%. Moreover, the half-life in [6] is 29.2 days. In addition, the result with Sarcoma-180 [22] was inactive.

For `O=C1C=CC(=NO)C=C1`, in the data set with Sarcoma-180 [23], the result was inactive. The Activity in the data set on Sarcoma-180 [24] is reported as -5.2%. In the data set with Sarcoma-180 [25], the T/C came to 135%. The LD50 at 120 h in [2] came out at 260 mg/kg. This compound came in with a Redox potential in data set [3] of 0.544 V. The result with Sarcoma-180 [26] was Active. In the data set with Sarcoma-180 [27], the Survival turned out to be 17.8 days.

The LD50 is the dose at which mortality reaches 50%. What is called half-life is how long it takes for the measured level to halve. One may read the T/C as the ratio of treated to control.
